Data as given in EPA's CvTdb concentration-time database.

Tests used:
Rat [1] = experiment: concentration in liver after dosing; conditions: 24 h; dosed: Perfluorohexane-1-sulphonic acid – potassium salt; 16 mg/kg; oral; Female; F344
Rat [2] = experiment: concentration in plasma after dosing; conditions: 20 min; dosed: Pyridine; 10 mg/kg; iv; Male; F344
Rat [3] = experiment: concentration in plasma after dosing; conditions: 2 min; dosed: Pyridine; 10 mg/kg; iv; Male; F344
Hamster = experiment: concentration in plasma after dosing; conditions: dosed: 2,4-Dichlorophenoxyacetic acid, 8.0 mg/kg, iv, Male, Syrian Golden
Procedure, shortened: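 Points were largely digitised from plot screenshots with WebPlotDigitizer or otherwise copied from tables, and they remain in the units each source reported. They come from published in vivo toxicokinetic studies and two structured collections. Sampling and analytical methods follow each source and were often not reported.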

Mouse [4] = experiment: concentration in plasma after dosing; conditions: dosed: 2,4-Dichlorophenoxyacetic acid, 5.2 mg/kg, oral, Male, B6C3F1
Rat [5] = experiment: concentration in plasma after dosing; conditions: dosed: Methyleugenol, 37 mg/kg, oral, Male, F344/N
Rat [6] = experiment: concentration in plasma after dosing; conditions: dosed: Methyleugenol, 37 mg/kg, iv, Male, F344
Rat [7] = experiment: concentration in plasma after dosing; conditions: dosed: Methyleugenol, 37 mg/kg, oral, Male, F344/N; remark: listed apart in the source
Rat [8] = experiment: concentration in plasma after dosing; conditions: dosed: Methyleugenol, 37 mg/kg, oral, Female, F344/N
Rat [9] = experiment: concentration in plasma after dosing; conditions: 2 min; dosed: Methyleugenol; 37 mg/kg; oral; Female; F344/N
Rat [10] = experiment: concentration in plasma after dosing; conditions: dosed: Methyleugenol, 37 mg/kg, oral, Male, F344/N; remark: listed apart in the source
Rat [11] = experiment: concentration in plasma after dosing; conditions: dosed: 2-Hydroxy-4-methoxybenzophenone, 250 mg/kg, oral, Male, F344
Rat [12] = experiment: concentration in plasma after dosing; conditions: dosed: 2-Hydroxy-4-methoxybenzophenone, 500 mg/kg, oral, Female, F344
Rat [13] = experiment: concentration in plasma after dosing; conditions: dosed: 2-Hydroxy-4-methoxybenzophenone, 250 mg/kg, oral, Female, F344
Rat [14] = experiment: concentration in plasma after dosing; conditions: dosed: 2-Hydroxy-4-methoxybenzophenone, 100 mg/kg, oral, Female, F344
Mouse [15] = experiment: concentration in plasma after dosing; conditions: 0.25 h; dosed: 2-Hydroxy-4-methoxybenzophenone; 50 mg/kg; iv; Female; B6C3F1
Mouse [16] = experiment: concentration in plasma after dosing; conditions: 0.25 h; dosed: 2-Hydroxy-4-methoxybenzophenone; 50 mg/kg; iv; Male; B6C3F1
Rat [17] = experiment: concentration in plasma after dosing; conditions: 1.5 h; dosed: alpha-Thujone; 25 mg/kg; oral; Male; Harlan Sprague Dawley
Rat [18] = experiment: concentration in plasma after dosing; conditions: 1.5 h; dosed: alpha-Thujone; 25 mg/kg; oral; Male; Harlan Sprague Dawley; remark: listed apart in the source
Rat [19] = experiment: concentration in brain after dosing; conditions: 6 h; dosed: alpha-Thujone; 50 mg/kg; oral; Female; Harlan Sprague Dawley
Rat [20] = experiment: concentration in brain after dosing; conditions: 2.5 h; dosed: 76231-76-0; 3.0 mg/kg; iv; Female; F344
Rat [21] = experiment: concentration in brain after dosing; conditions: 0.5 h; dosed: alpha-Thujone; 25 mg/kg; oral; Male; Harlan Sprague Dawley
Rat [22] = experiment: concentration in brain after dosing; conditions: 1.5 h; dosed: alpha-Thujone; 25 mg/kg; oral; Male; Harlan Sprague Dawley
Rat [23] = experiment: concentration in brain after dosing; conditions: 10 min; dosed: alpha-Thujone; 25 mg/kg; oral; Male; Harlan Sprague Dawley
Rat [24] = experiment: concentration in plasma after dosing; conditions: 6 h; dosed: alpha-Thujone; 25 mg/kg; oral; Male; Harlan Sprague Dawley
Rat [25] = experiment: concentration in plasma after dosing; conditions: 0.5 h; dosed: alpha-Thujone; 25 mg/kg; oral; Male; Harlan Sprague Dawley
Rat [26] = experiment: concentration in plasma after dosing; conditions: 2 min; dosed: alpha-Thujone; 50 mg/kg; oral; Female; Harlan Sprague Dawley
Rat [27] = experiment: concentration in plasma after dosing; conditions: 2 min; dosed: alpha-Thujone; 25 mg/kg; oral; Male; Harlan Sprague Dawley
Rat [28] = experiment: concentration in plasma after dosing; conditions: 10 min; dosed: alpha-Thujone; 50 mg/kg; oral; Female; Harlan Sprague Dawley
Rat [29] = experiment: concentration in plasma after dosing; conditions: 5 min; dosed: alpha-Thujone; 25 mg/kg; oral; Male; Harlan Sprague Dawley
Rat [30] = experiment: concentration in plasma after dosing; conditions: 2.5 h; dosed: 76231-76-0; 3.0 mg/kg; iv; Female; F344
Rat [31] = experiment: concentration in plasma after dosing; conditions: 9 h; dosed: Primidone; 30 mg/kg; oral; Female; F344
Rat [32] = experiment: concentration in plasma after dosing; conditions: 22 h; dosed: Primidone; 130 mg/kg; oral; Female; F344
Rat [33] = experiment: concentration in plasma after dosing; conditions: 0.5 h; dosed: Primidone; 130 mg/kg; oral; Male; Harlan Sprague Dawley
Rat [34] = experiment: concentration in plasma after dosing; conditions: 12 h; dosed: Primidone; 30 mg/kg; oral; Female; F344
Rat [35] = experiment: concentration in plasma after dosing; conditions: 6 h; dosed: Primidone; 30 mg/kg; oral; Female; F344

O=S(=O)([O-])C(F)(F)C(F)(F)C(F)(F)C(F)(F)C(F)(F)C(F)(F)F.[K+] [Perfluorohexane-1-sulphonic acid – potassium salt]
Conditions	concentration in liver [ng/g]
Rat [1]	53400

c1ccncc1 [Pyridine]
Conditions	concentration in plasma [ng/mL]
Rat [2]	6010
Rat [3]	10100

O=C(O)COc1ccc(Cl)cc1Cl [2,4-Dichlorophenoxyacetic acid]
concentration in plasma [ng/mL]
Conditions	0.25 h	0.5 h	2 h	3 h	4 h	5 min	6 h
Hamster	13500	7690	–	–	–	–	–
Mouse [4]	12300	19700	9630	13400	13300	6510	4310

C=CCc1ccc(OC)c(OC)c1 [Methyleugenol]
Conditions	concentration in plasma [ng/mL]
Rat [5], 0.5 h	44.9
Rat [5], 4 h	12.7
Rat [6], 3 h	263
Rat [6], 5 min	29200
Rat [7], 1.5 h	23.6
Rat [7], 6 h	8
Rat [8], 5 h	5.58
Rat [8], 20 min	146
Rat [10], 2 min	8.3
Rat [10], 4 h	11.2

Conditions	concentration in plasma [ng/mL]
Rat [9]	308

O=C(c1ccccc1)c1ccc(O)cc1O [2,4-Dihydroxybenzophenone]
concentration in plasma [ng/mL]
Conditions	Rat [11]	Rat [12]	Rat [13]	Rat [14]
0.5 h	–	675	–	–
3 h	71.8	–	213	59
10 min	40.9	–	128	126
12 h	–	221	–	–

Conditions	concentration in plasma [ng/mL]
Mouse [15]	903
Mouse [16]	1970

CC(C)[C@]12CC(=O)[C@H](C)[C@H]1C2 [alpha-Thujone]
Conditions	concentration in brain [ng/g]	concentration in plasma [ng/mL]
Rat [17]	–	240
Rat [18]	–	233
Rat [19]	42.5	–
Rat [20]	15.2	–
Rat [21]	359	–
Rat [22]	525	–
Rat [23]	765	–
Rat [24]	–	267
Rat [25]	–	176
Rat [26]	–	33.6
Rat [27]	–	17.8
Rat [28]	–	835
Rat [29]	–	1170
Rat [30]	–	2.88

CCC1(c2ccccc2)C(=O)NCNC1=O [Primidone]
Conditions	concentration in plasma [ng/mL]
Rat [31]	6000
Rat [32]	1700
Rat [33]	55800
Rat [34]	5500
Rat [35]	12100
